The results in this text go back to ChEMBL document CHEMBL4152337, “Novel indolo-sophoridinic scaffold as Topo I inhibitors: Design, synthesis and biological evaluation as anticancer agents” (Eur J Med Chem, 2018).

Calls of active or inactive are those of the source. No cut-off for these calls is given here.

Data set [1] concerns HepG2. Kind of data set: Antitumor activity against human HepG2 cells xenografted in BALB/C nude mouse assessed as tumor growth at 40 mg/kg, ip treated twice per week for 25 days relative to control. Format: functional. Summed up: (§1)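 Female BALB/c nude mice, 5–6 weeks old, with subcutaneous flank xenografts of 8 × 10⁶ HepG2 cells. Randomized when tumors reached ~150–200 mm³. Dosed ip twice weekly for 25 days at 40 mg/kg; vehicle was saline with 10% DMSO (n = 6 vehicle, n = 5 per treated group). Caliper measurements every other day, volume = 0.5 × L × W². Tumors excised and weighed at end. Mean ± SD; t-test versus vehicle.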
On the technique in general: A xenograft is tissue or cells of one species grown in another, often human tumour cells in immunodeficient mice.

For the next data set, the system named is Mus musculus. Kind of data set: Toxicity against BALB/C nude mouse xenografted with human HepG2 cells assessed as body weight loss at 40 mg/kg, ip treated twice per week measured at day 19 post dose. Format: organism-based. The settings on record: in vivo. Put shortly: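 HepG2 subcutaneous xenografts (8 × 10⁶ cells, flank) in female BALB/c nude mice aged 5–6 weeks. At ~150–200 mm³ tumors, ip dosing at 40 mg/kg twice weekly for 25 days; vehicle was saline with 10% DMSO. Body weight tracked every other day from day 1 to day 25. Mean ± SD; t-test versus vehicle.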

In data set [2] the test system is HepG2. Kind of data set: Antitumor activity against human HepG2 cells xenografted in BALB/C nude mouse assessed as tumor weight at 40 mg/kg, ip treated twice per week for 25 days (reference value: 0.84 +/- 0.09 g). Format: functional. Summed up: as §1
The subject of the next data set is CNE-2. As to the kind of experiment: Cytotoxicity against human CNE2 cells assessed as reduction in cell viability after 48 hrs by MTT assay. Format: functional, cell-based. The settings on record: CNE-2, 48 h. Put shortly: (§2)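 Cells at 3–4 × 10⁴/mL in DMEM + 10% FBS, pre-incubated 24 h in 5% CO₂. Then exposed 48 h to serial dilutions at 1, 5, 10, 20 and 50 µM; final DMSO <0.1%. MTT (5 mg/mL solution) added for 4 h at 37 °C, supernatant removed, formazan dissolved in DMSO, colorimetric read-out.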

The subject of a further data set is A549. As to the kind of experiment: Cytotoxicity against human A549 cells assessed as reduction in cell viability after 48 hrs by MTT assay. The format is functional, cell-based. The settings on record: A549, 48 h. Put shortly:
as §2
For orientation: Tetrazolium dyes change colour on reduction, which living cells bring about.

The subject of data set [3] is HepG2. As to the kind of experiment: Cell cycle arrest in human HepG2 cells accumulation at G1 phase at 2 to 6 mM after 24 hrs by propidium iodide staining-based flow cytometric analysis. The format is functional. Put shortly: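 HepG2 cells were seeded at 2 × 10⁵ per well in DMEM with 10% FBS and treated at three concentrations (2, 4, 6) for 24 h. Cells were fixed in cold 75% ethanol at 4 °C overnight, washed in PBS, then given RNase at 37 °C for 30 min and propidium iodide in the dark for 30 min. Read by flow cytometry; mean SD; three independent experiments.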
A general note: In flow cytometry, cells or beads pass a laser one at a time.

Data set [4] concerns HepG2. Kind of data set: Antitumor activity against human HepG2 cells xenografted in BALB/C nude mouse assessed as tumor volume at 40 mg/kg, ip treated twice per week for 25 days (reference value: 1185.78 +/- 137.44 mm3). The format is functional.
The subject of data set [5] is HepG2. Kind of data set: Cell cycle arrest in human HepG2 cells accumulation at S phase at 2.5 uM after 24 hrs by propidium iodide staining-based flow cytometric analysis (reference value: 45.44%). Format: functional. Summed up: (§3)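 HepG2 seeded at 2 × 10⁵ cells/well in DMEM + 10% FBS. Treated 24 h at 1, 2.5 or 5 µM. Fixed overnight in cold 75% ethanol at 4 °C, RNase-treated 30 min at 37 °C, then propidium iodide-stained 30 min in the dark. Analysed by flow cytometry. Mean ± SD; representative of three independent experiments.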

Data set [6] has as its system HepG2. As to the kind of experiment: Cell cycle arrest in human HepG2 cells accumulation at S phase at 1 uM after 24 hrs by propidium iodide staining-based flow cytometric analysis (reference value: 45.44%). The format is functional. Put shortly: as §3
The subject of data set [7] is HepG2. Kind of data set: Cytotoxicity against human HepG2 cells assessed as reduction in cell viability after 48 hrs by MTT assay. The format is functional, cell-based. The settings on record: HepG2, 48 h. Put shortly:
as §2

In data set [8] the test system is HepG2. Kind of data set: Cell cycle arrest in human HepG2 cells accumulation at S phase at 5 uM after 24 hrs by propidium iodide staining-based flow cytometric analysis (reference value: 45.44%). The format is functional. Put shortly:
as §3

Data set [9] has as its target T1, DNA topoisomerase 1 (Homo sapiens) (UniProt P11387).
T1 sequence (whole entry): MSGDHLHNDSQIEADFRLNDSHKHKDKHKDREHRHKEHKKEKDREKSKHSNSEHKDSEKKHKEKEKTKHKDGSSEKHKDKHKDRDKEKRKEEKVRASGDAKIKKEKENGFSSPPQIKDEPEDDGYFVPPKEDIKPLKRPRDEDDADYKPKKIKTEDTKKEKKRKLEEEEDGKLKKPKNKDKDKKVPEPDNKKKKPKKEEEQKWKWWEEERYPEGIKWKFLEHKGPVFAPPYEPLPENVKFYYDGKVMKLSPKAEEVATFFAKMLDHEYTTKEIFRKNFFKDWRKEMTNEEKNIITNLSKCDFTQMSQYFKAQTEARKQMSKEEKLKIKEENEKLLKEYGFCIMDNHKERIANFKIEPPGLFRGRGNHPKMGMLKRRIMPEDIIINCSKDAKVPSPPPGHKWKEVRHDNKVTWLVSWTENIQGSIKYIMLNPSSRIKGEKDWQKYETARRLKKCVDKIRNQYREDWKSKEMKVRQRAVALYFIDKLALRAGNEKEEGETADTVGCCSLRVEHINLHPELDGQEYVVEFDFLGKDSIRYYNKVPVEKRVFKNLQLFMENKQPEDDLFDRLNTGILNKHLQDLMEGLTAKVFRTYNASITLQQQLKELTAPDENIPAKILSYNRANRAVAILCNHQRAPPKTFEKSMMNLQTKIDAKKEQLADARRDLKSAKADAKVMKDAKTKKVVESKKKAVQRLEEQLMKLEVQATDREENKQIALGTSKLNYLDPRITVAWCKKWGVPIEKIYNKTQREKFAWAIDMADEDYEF
As to the kind of experiment: Inhibition of recombinant human topoisomerase-1-mediated relaxation of supercoiled pBR322 DNA at 500 uM after 30 mins by ethidium bromide staining based assay. Summed up: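 Reactions stopped with loading buffer containing 0.5% SDS, bromophenol blue and 15% glycerol. Products run on a horizontal 0.8% agarose gel in 1× TAE at 4 V/cm for 40 min at room temperature. Gel stained with ethidium bromide and imaged.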

For the compound `CCc1c2c(nc3ccc(OC(=O)N4CCC(N5CCCCC5)CC4)cc13)-c1cc3c(c(=O)n1C2)COC(=O)[C@]3(O)CC` [IRINOTECAN], the T/C (in general, the ratio of treated to control) in the data set on HepG2 [1] is 35.08%. Further, the results for the Activity result with Mus musculus and in the data set on HepG2 [2] were “Toxic” and 0.47 g, respectively.
Take `O=C1CCC[C@@H]2[C@H]3CCCN4CCC[C@H](CN12)[C@@H]34` [SOPHORIDINE]: in the data set on HepG2 [1], the T/C is given as 93.38%. Further, the 50% inhibitory concentration (IC50) (as a rule, the concentration at which inhibition is half-maximal) was determined as 5380 µM in the data set with CNE-2 and 5840 µM in the data set with A549. Besides, the outcome in the data set on HepG2 [3] was Active. Also, the Activity was found to be 1204.27 mm3 in the data set on HepG2 [4] and 0.97 g with HepG2 [2].
With `OCCCC[C@@H]1[C@H]2CCCN3CCC[C@H](CN1Cc1cn(Cc4ccc(Br)cc4)c4ccccc14)[C@@H]23`, the Activity with HepG2 [5] is 60.68%; in the data set on HepG2 [6], 55.77%; in the data set on HepG2 [8] it was 64.17%; with HepG2 [4] it was 737.04 mm3; in the data set with HepG2 [2], 0.61 g. The T/C in the data set with HepG2 [1] is on record as 55.99%. Besides, the IC50 with CNE-2 is 3.5 µM; in the data set on A549, 22.1 µM; in the data set on HepG2 [7] it was 3.1 µM. The inhibition entry in data set [9] was “Active”.
